ChEMBL document CHEMBL4732167, “Structure based design, synthesis, and biological evaluation of imidazole derivatives targeting dihydropteroate synthase enzyme” (Bioorg Med Chem Lett, 2021)
In brackets after ≈: the same amount, converted by molar mass.

Columns and labels:
Aspergillus clavatus = experiment: Antifungal activity against Aspergillus clavatus MTCC 1323 assessed as fungal growth inhibition; format: functional
Enterococcus = experiment: Antibacterial activity against vancomycin-resistant Enterococcus assessed as inhibition of bacterial growth; format: functional
How it was run: (§1)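 Growth inhibition of the drug-resistant strain was read out as the minimum inhibitory concentration (MIC), reported in µg/mL. The same protocol was also run on an ESBL strain.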

[1] = Antioxidant activity assessed as hydrogen peroxide radical scavenging activity at 25 ug/ml (reference value: 23.6 to 43.1 %); format: functional; settings: dose 25.0 µg/ml
How it was run: (§2)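 Hydrogen peroxide scavenging was measured across a compound series of 0, 25, 50, 75 and 100 µg/ml.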

Escherichia coli = experiment: Antibacterial activity against Escherichia coli MTCC 443 assessed as bacterial growth inhibition; format: functional
Staphylococcus aureus [2] = experiment: Antibacterial activity against Staphylococcus aureus MTCC 96 assessed as bacterial growth inhibition; format: functional
Bacteria = experiment: Antibacterial activity against ESBL-producing bacteria assessed as bacterial growth inhibition; format: functional
How it was run: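 Values are minimum inhibitory concentrations (MIC) in µg/mL, determined at an outside microbiology laboratory.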

[3] = Antioxidant activity assessed as nitric oxide radical scavenging activity at 100 ug/ml (reference value: 25.8 to 41.6 %); format: functional; settings: dose 100.0 µg/ml
How it was run: (§3)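 Nitric oxide radical scavenging was tested at 0, 25, 50, 75 and 100 µg/ml of compound.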

[4] = tested on: Mycobacterium tuberculosis; experiment: Antibacterial activity against Mycobacterium tuberculosis H37Rv assessed as bacterial growth inhibition; format: functional
Candida albicans = experiment: Antifungal activity against Candida albicans MTCC 227 assessed as fungal growth inhibition; format: functional
[5] = Antioxidant activity assessed as DPPH radical scavenging activity at 25 ug/ml (reference value: 22 to 40.2 %); format: functional; settings: dose 25.0 µg/ml
How it was run: (§4)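 DPPH radical scavenging was measured at 0, 25, 50, 75 and 100 µg/ml of each compound. Ascorbic acid was the reference.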

[6] = Antioxidant activity assessed as DPPH radical scavenging activity at 50 ug/ml (reference value: 22 to 40.2 %); format: functional; settings: dose 50.0 µg/ml; how it was run: as §4
Streptococcus pyogenes = experiment: Antibacterial activity against Streptococcus pyogenes MTCC 442 assessed as bacterial growth inhibition; format: functional
Pseudomonas aeruginosa = experiment: Antibacterial activity against Pseudomonas aeruginosa MTCC 1688 assessed as bacterial growth inhibition; format: functional
[7] = Antioxidant activity assessed as nitric oxide radical scavenging activity at 50 ug/ml (reference value: 25.8 to 41.6 %); format: functional; settings: dose 50.0 µg/ml; how it was run: as §3
[8] = Antioxidant activity assessed as nitric oxide radical scavenging activity at 25 ug/ml (reference value: 25.8 to 41.6 %); format: functional; settings: dose 25.0 µg/ml; how it was run: as §3
[9] = Antioxidant activity assessed as DPPH radical scavenging activity at 75 ug/ml (reference value: 22 to 40.2 %); format: functional; settings: dose 75.0 µg/ml; how it was run: as §4
[10] = Antioxidant activity assessed as hydrogen peroxide radical scavenging activity at 50 ug/ml (reference value: 23.6 to 43.1 %); format: functional; settings: dose 50.0 µg/ml; how it was run: as §2
[11] = Antioxidant activity assessed as nitric oxide radical scavenging activity at 75 ug/ml (reference value: 25.8 to 41.6 %); format: functional; settings: dose 75.0 µg/ml; how it was run: as §3
[12] = Antioxidant activity assessed as hydrogen peroxide radical scavenging activity at 75 ug/ml (reference value: 23.6 to 43.1 %); format: functional; settings: dose 75.0 µg/ml; how it was run: as §2
[13] = Antioxidant activity assessed as DPPH radical scavenging activity at 100 ug/ml (reference value: 22 to 40.2 %); format: functional; settings: dose 100.0 µg/ml; how it was run: as §4
Aspergillus niger = experiment: Antifungal activity against Aspergillus niger MTCC 282 assessed as fungal growth inhibition; format: functional
Plasmodium falciparum = experiment: Antimalarial activity against Plasmodium falciparum assessed as parasite growth inhibition; format: functional, organism-based
Staphylococcus aureus [14] = experiment: Antibacterial activity against methicillin-resistant Staphylococcus aureus assessed as inhibition of bacterial growth; format: functional; how it was run: as §1
[15] = Antioxidant activity assessed as hydrogen peroxide radical scavenging activity at 100 ug/ml (reference value: 23.6 to 43.1 %); format: functional; settings: dose 100.0 µg/ml; how it was run: as §2

Compound | MFC (Aspergillus clavatus) [µg/mL] | Activity [1] [%] | MIC (Escherichia coli) [µg/mL] | MIC (Staphylococcus aureus [2]) [µg/mL] | MIC (Bacteria) [µg/mL] | Activity [3] [%] | MIC [4] [µg/mL] | MFC (Candida albicans) [µg/mL] | Activity [5] [%] | Activity [6] [%] | MIC (Streptococcus pyogenes) [µg/mL] | MIC (Pseudomonas aeruginosa) [µg/mL] | Activity [7] [%] | Activity [8] [%] | Activity [9] [%] | Activity [10] [%] | Activity [11] [%] | Activity [12] [%] | MFC (Aspergillus niger) [µg/mL] | IC50 (Plasmodium falciparum) [µg/mL] | other results
COc1ccc(-n2c(SCC(=O)Nc3ccc(OCc4ccc(F)cc4)cc3)nc(C)c2C(C)=O)cc1 | 500 (≈ 962 µM) | 54 | 12.5 (≈ 24.1 µM) | 100 (≈ 192 µM) | 25 (≈ 48.1 µM) | 90.5 | 50 (≈ 96.2 µM) | 500 (≈ 962 µM) | 31.6 | 54.2 | 100 (≈ 192 µM) | 25 (≈ 48.1 µM) | 63.4 | 45.8 | 67.2 | 68.1 | 81.4 | 79.8 | 500 (≈ 962 µM) | 1.4 (≈ 2.69 µM) | MIC (Enterococcus): 100 µg/mL (≈ 192 µM); Activity [13]: 84.3%; MIC (Staphylococcus aureus [14]): 125 µg/mL (≈ 241 µM); Activity [15]: 84.3%
COC1=CC(=O)C[C@@H](C)[C@]12Oc1c(Cl)c(OC)cc(OC)c1C2=O [GRISEOFULVIN] | 100 (≈ 283 µM) | – | – | – | – | – | – | 500 (≈ 1420 µM) | – | – | – | – | – | – | – | – | – | – | 100 (≈ 283 µM) | – | –
GENTAMICIN | – | – | 0.05 | 0.25 | – | – | – | – | – | – | 0.5 | 1 | – | – | – | – | – | – | – | – | –
CC(=O)c1c(C)nc(SCC(=O)Nc2ccc(OC(=O)c3ccco3)cc2)n1-c1ccc(Br)cc1 | 500 (≈ 902 µM) | 51.7 | 100 (≈ 180 µM) | 100 (≈ 180 µM) | 250 (≈ 451 µM) | 86.7 | 25 (≈ 45.1 µM) | 1000 (≈ 1800 µM) | 43.2 | 57.1 | 250 (≈ 451 µM) | 250 (≈ 451 µM) | 65.3 | 49.3 | 64.8 | 68.7 | 75.8 | 79 | 500 (≈ 902 µM) | 1.18 (≈ 2.13 µM) | MIC (Enterococcus): 250 µg/mL (≈ 451 µM); Activity [13]: 88.7%; MIC (Staphylococcus aureus [14]): 100 µg/mL (≈ 180 µM); Activity [15]: 86.5%
CC(=O)c1c(C)nc(SCC(=O)Nc2ccc(OC(=O)c3ccc(Cl)cc3)cc2)n1-c1ccc(Cl)cc1 | > 1000 | 50.8 | 250 (≈ 451 µM) | 125 (≈ 225 µM) | 1000 (≈ 1800 µM) | 89.4 | – | > 1000 | 36.9 | 49.3 | 100 (≈ 180 µM) | 100 (≈ 180 µM) | 58.3 | 41.8 | 64.9 | 66.6 | 81.9 | 80 | > 1000 | 0.46 (≈ 0.83 µM) | Activity [13]: 84.5%; Activity [15]: 93.6%
CC(=O)c1c(C)nc(SCC(=O)Nc2ccc(OCc3ccc(Cl)cc3)cc2)n1-c1ccccc1 | 500 (≈ 988 µM) | 42.6 | 100 (≈ 198 µM) | 250 (≈ 494 µM) | 125 (≈ 247 µM) | 88.4 | 12.5 (≈ 24.7 µM) | > 1000 | 52.1 | 68.2 | 62.5 (≈ 124 µM) | 25 (≈ 49.4 µM) | 61.4 | 49.5 | 76 | 59.4 | 76.9 | 67.3 | 500 (≈ 988 µM) | 1.45 (≈ 2.87 µM) | MIC (Enterococcus): 100 µg/mL (≈ 198 µM); Activity [13]: 84.7%; MIC (Staphylococcus aureus [14]): 100 µg/mL (≈ 198 µM); Activity [15]: 79.6%
CC(=O)c1c(C)nc(SCC(=O)Nc2ccc(OC(=O)c3ccco3)cc2)n1-c1ccc(F)cc1 | 500 (≈ 1010 µM) | 55.9 | 100 (≈ 203 µM) | 500 (≈ 1010 µM) | 125 (≈ 253 µM) | 81.7 | 250 (≈ 507 µM) | 500 (≈ 1010 µM) | 34.6 | 48.2 | 250 (≈ 507 µM) | 250 (≈ 507 µM) | 67.4 | 45.2 | 66.7 | 64.8 | 79.6 | 76.5 | 500 (≈ 1010 µM) | 0.36 (≈ 0.729 µM) | MIC (Enterococcus): 500 µg/mL (≈ 1010 µM); Activity [13]: 82.1%; MIC (Staphylococcus aureus [14]): 1000 µg/mL (≈ 2030 µM); Activity [15]: 85.1%
CC(=O)c1c(C)nc(SCC(=O)Nc2ccc(OCc3ccc(Cl)cc3)cc2)n1-c1ccc(Cl)cc1 | > 1000 | 47.8 | 250 (≈ 463 µM) | 100 (≈ 185 µM) | 500 (≈ 925 µM) | 88.8 | 25 (≈ 46.3 µM) | 1000 (≈ 1850 µM) | 41.2 | 51.7 | 100 (≈ 185 µM) | 125 (≈ 231 µM) | 64.3 | 47.3 | 58.6 | 59.4 | 80.6 | 75.2 | > 1000 | 0.56 (≈ 1.04 µM) | MIC (Enterococcus): 500 µg/mL (≈ 925 µM); Activity [13]: 85.7%; MIC (Staphylococcus aureus [14]): 125 µg/mL (≈ 231 µM); Activity [15]: 89.7%
O=C(N[C@H](CO)[C@H](O)c1ccc([N+](=O)[O-])cc1)C(Cl)Cl [CHLORAMPHENICOL] | – | – | 50 (≈ 155 µM) | 50 (≈ 155 µM) | – | – | – | – | – | – | 50 (≈ 155 µM) | 50 (≈ 155 µM) | – | – | – | – | – | – | – | – | –
NYSTATIN | 100 | – | – | – | – | – | – | 100 | – | – | – | – | – | – | – | – | – | – | 100 | – | –
CC1(C)S[C@@H]2[C@H](NC(=O)[C@H](N)c3ccccc3)C(=O)N2[C@H]1C(=O)O [AMPICILLIN] | – | – | 100 (≈ 286 µM) | 250 (≈ 715 µM) | – | – | – | – | – | – | 100 (≈ 286 µM) | 100 (≈ 286 µM) | – | – | – | – | – | – | – | – | –
C=C[C@H]1CN2CC[C@H]1C[C@H]2[C@H](O)c1ccnc2ccc(OC)cc12 [QUININE] | – | – | – | – | – | – | – | – | – | – | – | – | – | – | – | – | – | – | – | 0.268 (≈ 0.826 µM) | –
NNC(=O)c1ccncc1 [ISONIAZID] | – | – | – | – | – | – | 0.2 (≈ 1.46 µM) | – | – | – | – | – | – | – | – | – | – | – | – | – | –
CCn1cc(C(=O)O)c(=O)c2cc(F)c(N3CCNCC3)cc21 [NORFLOXACIN] | – | – | 10 (≈ 31.3 µM) | 10 (≈ 31.3 µM) | – | – | – | – | – | – | 10 (≈ 31.3 µM) | 10 (≈ 31.3 µM) | – | – | – | – | – | – | – | – | –
O=C(O)c1cn(C2CC2)c2cc(N3CCNCC3)c(F)cc2c1=O [CIPROFLOXACIN] | – | – | 25 (≈ 75.4 µM) | 50 (≈ 151 µM) | – | – | – | – | – | – | 50 (≈ 151 µM) | – | – | – | – | – | – | – | – | – | –
